Publication PMC9302689 (British Journal of Clinical Pharmacology, 2022)

Columns and labels:
[1] = Pharmacokinetics, first-in-human single ascending dose study; type: in vivo; details: n = 8
How it was run: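 Healthy men received a single fasted dose of 3–200 mg, with 8 on active drug per cohort. Plasma was sampled pre-dose and at 0.25–36 h. Drug was quantified by validated LC–MS/MS (LLOQ 1.00 ng/mL). Cmax, tmax, t1/2, AUClast and AUC∞ were calculated by noncompartmental analysis using actual elapsed sampling times.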

[2] = test system: healthy male subjects; assay: NeuroCart adaptive tracking; type: in vivo, human; details: 12-hour post-dose period
How it was run: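 Fasted healthy men received a single dose or placebo capsule. Testing was done in a quiet, dim room, one subject at a time, after training at screening. Runs were twice pre-dose and at 0.5–10 h post-dose. The read-out was mean circle speed as % of maximum over 3.5 min. Change from baseline over 12 h was analysed by MMRM against pooled placebo, with baseline as covariate.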

[3] = biological target: T1, α1A‐adrenoceptor (Homo sapiens, UniProt P35348); assay: In vitro binding affinity, α1A-adrenoceptor; details: read-out: Ki, α1A-adrenoceptor; preclinical in vitro panel
T1 sequence (P35348 1-466): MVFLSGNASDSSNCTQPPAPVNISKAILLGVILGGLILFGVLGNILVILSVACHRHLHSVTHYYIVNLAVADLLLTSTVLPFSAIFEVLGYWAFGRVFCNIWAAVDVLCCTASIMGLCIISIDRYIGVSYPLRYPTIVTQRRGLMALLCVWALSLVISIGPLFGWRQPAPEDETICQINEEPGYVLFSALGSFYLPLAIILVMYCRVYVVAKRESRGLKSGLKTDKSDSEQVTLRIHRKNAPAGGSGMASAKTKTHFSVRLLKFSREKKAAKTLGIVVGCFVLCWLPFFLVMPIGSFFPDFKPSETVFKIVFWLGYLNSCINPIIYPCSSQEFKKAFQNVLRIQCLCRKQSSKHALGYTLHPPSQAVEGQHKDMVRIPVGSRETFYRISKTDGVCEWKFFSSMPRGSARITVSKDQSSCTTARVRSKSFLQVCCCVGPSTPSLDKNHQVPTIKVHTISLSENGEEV

[4] = biological target: hERG channel (Homo sapiens, UniProt Q12809); assay: In vitro hERG channel testing; type: biochemical
hERG channel, sequence (Q12809 whole entry): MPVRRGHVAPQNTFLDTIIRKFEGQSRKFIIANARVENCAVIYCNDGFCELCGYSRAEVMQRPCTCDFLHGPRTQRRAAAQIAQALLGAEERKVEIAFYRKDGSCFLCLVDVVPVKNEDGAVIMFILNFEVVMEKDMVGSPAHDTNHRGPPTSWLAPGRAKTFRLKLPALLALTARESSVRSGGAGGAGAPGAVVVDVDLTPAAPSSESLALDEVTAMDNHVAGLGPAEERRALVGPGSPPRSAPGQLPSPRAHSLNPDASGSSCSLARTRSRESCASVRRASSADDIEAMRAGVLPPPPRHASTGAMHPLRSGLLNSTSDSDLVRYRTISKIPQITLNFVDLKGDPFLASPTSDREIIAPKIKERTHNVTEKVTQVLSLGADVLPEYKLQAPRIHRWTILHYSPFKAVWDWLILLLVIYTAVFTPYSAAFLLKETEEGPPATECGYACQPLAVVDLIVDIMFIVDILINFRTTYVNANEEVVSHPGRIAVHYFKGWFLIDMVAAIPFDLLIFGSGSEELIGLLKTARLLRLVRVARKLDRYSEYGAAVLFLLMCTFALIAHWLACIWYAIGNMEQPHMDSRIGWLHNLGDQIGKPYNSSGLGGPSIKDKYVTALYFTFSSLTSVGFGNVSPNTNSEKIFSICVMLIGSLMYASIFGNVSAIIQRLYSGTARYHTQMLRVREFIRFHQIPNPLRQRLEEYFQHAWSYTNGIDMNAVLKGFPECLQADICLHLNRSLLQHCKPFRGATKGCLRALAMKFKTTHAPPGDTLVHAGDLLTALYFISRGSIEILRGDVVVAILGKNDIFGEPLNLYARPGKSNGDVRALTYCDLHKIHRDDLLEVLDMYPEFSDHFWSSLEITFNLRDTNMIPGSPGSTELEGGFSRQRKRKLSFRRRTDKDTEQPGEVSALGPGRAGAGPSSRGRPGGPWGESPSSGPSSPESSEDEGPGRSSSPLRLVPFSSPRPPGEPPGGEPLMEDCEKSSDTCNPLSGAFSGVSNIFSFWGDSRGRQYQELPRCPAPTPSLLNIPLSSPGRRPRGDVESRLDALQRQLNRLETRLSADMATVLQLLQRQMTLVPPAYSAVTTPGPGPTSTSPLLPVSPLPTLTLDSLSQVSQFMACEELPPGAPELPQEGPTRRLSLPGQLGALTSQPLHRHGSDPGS

Compound: CN1CCC23CCCCC2C1Cc1ccc(C(N)=O)cc13 (stereo not drawn) [ALKS 7119, (9α, 13α)‐17‐methylmorphinan‐3‐carboxamide]
- AUC infinite/dose ([1]; 3 mg single oral dose): 33.34
- AUClast, mean (SD) ([1]; 3 mg single oral dose): 85.88 (25.56) hr*ng/ml
- AUClast, range ([1]; 3 mg single oral dose): 57.37 to 129.02 ng·h/mL
- AUC∞, mean (SD) ([1]; 3 mg single oral dose): 100.03 (25.04) hr*ng/ml
- AUC∞, range ([1]; 3 mg single oral dose): 73.65 to 140.04 ng·h/mL
- Cmax, mean (SD) ([1]; 3 mg single oral dose): 8.33 (2.78) ng/ml
- Cmax, range ([1]; 3 mg single oral dose): 5.87 to 13.20 ng/mL
- Cmax/dose ([1]; 3 mg single oral dose): 2.78
- t1/2, mean (SD) ([1]; 3 mg single oral dose): 6.98(1.16) h
- t1/2, range ([1]; 3 mg single oral dose): 5.20 to 8.77 h
- tmax, median ([1]; 3 mg single oral dose): 2.02 h
- tmax, range ([1]; 3 mg single oral dose): 2.00 to 4.15 h
- AUC infinite/dose ([1]; 10 mg single oral dose): 29.54
- AUClast, mean (SD) ([1]; 10 mg single oral dose): 272.60 (35.69) hr*ng/ml
- AUClast, range ([1]; 10 mg single oral dose): 198.45 to 321.20 ng·h/mL
- AUC∞, mean (SD) ([1]; 10 mg single oral dose): 295.38 (32.29) hr*ng/ml
- AUC∞, range ([1]; 10 mg single oral dose): 233.76 to 338.34 ng·h/mL
- Cmax, mean (SD) ([1]; 10 mg single oral dose): 25.33 (3.91) ng/ml
- Cmax, range ([1]; 10 mg single oral dose): 20.40 to 32.30 ng/mL
- Cmax/dose ([1]; 10 mg single oral dose): 2.53
- t1/2, mean (SD) ([1]; 10 mg single oral dose): 8.51 (0.89) h
- t1/2, range ([1]; 10 mg single oral dose): 7.01 to 9.45 h
- tmax, median ([1]; 10 mg single oral dose): 2.00 h
- tmax, range ([1]; 10 mg single oral dose): 1.00 to 2.00 h
- AUC infinite/dose ([1]; 25 mg single oral dose): 29.25
- AUClast, mean (SD) ([1]; 25 mg single oral dose): 703.56 (89.80) hr*ng/ml
- AUClast, range ([1]; 25 mg single oral dose): 608.46 to 864.96 ng·h/mL
- AUC∞, mean (SD) ([1]; 25 mg single oral dose): 731.29 (87.27) hr*ng/ml
- AUC∞, range ([1]; 25 mg single oral dose): 640.06 to 883.94 ng·h/mL
- Cmax, mean (SD) ([1]; 25 mg single oral dose): 74.51 (16.19) ng/ml
- Cmax, range ([1]; 25 mg single oral dose): 51.00 to 93.00 ng/mL
- Cmax/dose ([1]; 25 mg single oral dose): 2.98
- t1/2, mean (SD) ([1]; 25 mg single oral dose): 7.81 (0.83) h
- t1/2, range ([1]; 25 mg single oral dose): 6.78 to 9.41 h
- tmax, median ([1]; 25 mg single oral dose): 1.00 h
- tmax, range ([1]; 25 mg single oral dose): 1.00 to 2.00 h
- AUC infinite/dose ([1]; 50 mg single oral dose): 30.94
- AUClast, mean (SD) ([1]; 50 mg single oral dose): 1473.57 (203.53) hr*ng/ml
- AUClast, range ([1]; 50 mg single oral dose): 1234.86 to 1780.97 ng·h/mL
- AUC∞, mean (SD) ([1]; 50 mg single oral dose): 1547.06 (196.89) hr*ng/ml
- AUC∞, range ([1]; 50 mg single oral dose): 1277.55 to 1828.84 ng·h/mL
- Cmax, mean (SD) ([1]; 50 mg single oral dose): 140.00 (32.44) ng/ml
- Cmax, range ([1]; 50 mg single oral dose): 103.00 to 190.00 ng/mL
- Cmax/dose ([1]; 50 mg single oral dose): 2.80
- t1/2, mean (SD) ([1]; 50 mg single oral dose): 7.81 (0.69) h
- t1/2, range ([1]; 50 mg single oral dose): 6.99 to 8.68 h
- tmax, median ([1]; 50 mg single oral dose): 1.53 h
- tmax, range ([1]; 50 mg single oral dose): 1.00 to 4.00 h
- AUC infinite/dose ([1]; 75 mg single oral dose): 33.98
- AUClast, mean (SD) ([1]; 75 mg single oral dose): 2406.33 (373.64) hr*ng/ml
- AUClast, range ([1]; 75 mg single oral dose): 1732.82 to 2969.47 ng·h/mL
- AUC∞, mean (SD) ([1]; 75 mg single oral dose): 2548.51 (468.23) hr*ng/ml
- AUC∞, range ([1]; 75 mg single oral dose): 1772.06 to 3367.86 ng·h/mL
- Cmax, mean (SD) ([1]; 75 mg single oral dose): 225.50 (40.59) ng/ml
- Cmax, range ([1]; 75 mg single oral dose): 190.00 to 302.00 ng/mL
- Cmax/dose ([1]; 75 mg single oral dose): 3.01
- t1/2, mean (SD) ([1]; 75 mg single oral dose): 8.42 (1.63) h
- t1/2, range ([1]; 75 mg single oral dose): 6.84 to 12.01 h
- tmax, median ([1]; 75 mg single oral dose): 1.50 h
- tmax, range ([1]; 75 mg single oral dose): 0.50 to 4.00 h
- AUC infinite/dose ([1]; 100 mg single oral dose): 31.36
- AUClast, mean (SD) ([1]; 100 mg single oral dose): 3027.23 (600.53) hr*ng/ml
- AUClast, range ([1]; 100 mg single oral dose): 2340.29 to 4326.23 ng·h/mL
- AUC∞, mean (SD) ([1]; 100 mg single oral dose): 3136.45 (634.60) hr*ng/ml
- AUC∞, range ([1]; 100 mg single oral dose): 2418.74 to 4525.46 ng·h/mL
- Cmax, mean (SD) ([1]; 100 mg single oral dose): 307.63 (75.28) ng/ml
- Cmax, range ([1]; 100 mg single oral dose): 224.00 to 465.00 ng/mL
- Cmax/dose ([1]; 100 mg single oral dose): 3.08
- t1/2, mean (SD) ([1]; 100 mg single oral dose): 7.63 (0.93) h
- t1/2, range ([1]; 100 mg single oral dose): 6.36 to 8.84 h
- tmax, median ([1]; 100 mg single oral dose): 1.50 h
- tmax, range ([1]; 100 mg single oral dose): 1.00 to 4.08 h
- AUC infinite/dose ([1]; 125 mg single oral dose): 33.50
- AUClast, mean (SD) ([1]; 125 mg single oral dose): 4059.17 (809.98) hr*ng/ml
- AUClast, range ([1]; 125 mg single oral dose): 3120.58 to 5579.28 ng·h/mL
- AUC∞, mean (SD) ([1]; 125 mg single oral dose): 4187.59 (840.18) hr*ng/ml
- AUC∞, range ([1]; 125 mg single oral dose): 3188.91 to 5732.16 ng·h/mL
- Cmax, range ([1]; 125 mg single oral dose): 315.00 to 745.00 ng/mL
- Cmax/dose ([1]; 125 mg single oral dose): 3.58
- t1/2, mean (SD) ([1]; 125 mg single oral dose): 7.26 (0.99) h
- t1/2, range ([1]; 125 mg single oral dose): 6.06 to 8.72 h
- tmax, median ([1]; 125 mg single oral dose): 2.00 h
- tmax, range ([1]; 125 mg single oral dose): 2.00 to 4.00 h
- AUC infinite/dose ([1]; 150 mg single oral dose): 30.22
- AUClast, mean (SD) ([1]; 150 mg single oral dose): 4361.53 (782.96) hr*ng/ml
- AUClast, range ([1]; 150 mg single oral dose): 3622.31 to 6015.06 ng·h/mL
- AUC∞, mean (SD) ([1]; 150 mg single oral dose): 4533.66 (862.77) hr*ng/ml
- AUC∞, range ([1]; 150 mg single oral dose): 3790.65 to 6362.63 ng·h/mL
- Cmax, mean (SD) ([1]; 150 mg single oral dose): 413.38 (65.38) ng/ml
- Cmax, range ([1]; 150 mg single oral dose): 314.00 to 540.00 ng/mL
- Cmax/dose ([1]; 150 mg single oral dose): 2.76
- t1/2, mean (SD) ([1]; 150 mg single oral dose): 7.53 (0.88) h
- t1/2, range ([1]; 150 mg single oral dose): 6.10 to 8.51 h
- tmax, median ([1]; 150 mg single oral dose): 2.00 h
- tmax, range ([1]; 150 mg single oral dose): 1.00 to 4.00 h
- AUC infinite/dose ([1]; 175 mg single oral dose): 34.02
- AUClast, mean (SD) ([1]; 175 mg single oral dose): 5754.94 (1013.23) hr*ng/ml
- AUClast, range ([1]; 175 mg single oral dose): 4681.45 to 7356.86 ng·h/mL
- AUC∞, mean (SD) ([1]; 175 mg single oral dose): 5954.09 (1047.00) hr*ng/ml
- AUC∞, range ([1]; 175 mg single oral dose): 4820.27 to 7488.93 ng·h/mL
- Cmax, mean (SD) ([1]; 175 mg single oral dose): 660.63 (167.66) ng/ml
- Cmax, range ([1]; 175 mg single oral dose): 451.00 to 893.00 ng/mL
- Cmax/dose ([1]; 175 mg single oral dose): 3.78
- t1/2, mean (SD) ([1]; 175 mg single oral dose): 7.48 (0.87) h
- t1/2, range ([1]; 175 mg single oral dose): 5.91 to 8.83 h
- tmax, median ([1]; 175 mg single oral dose): 2.01 h
- tmax, range ([1]; 175 mg single oral dose): 1.02 to 4.00 h
- AUC infinite/dose ([1]; 200 mg single oral dose): 33.61
- AUClast, mean (SD) ([1]; 200 mg single oral dose): 6490.47 (1144.87) hr*ng/ml
- AUClast, range ([1]; 200 mg single oral dose): 5120.43 to 8737.25 ng·h/mL
- AUC∞, mean (SD) ([1]; 200 mg single oral dose): 6721.82 (1227.19) hr*ng/ml
- AUC∞, range ([1]; 200 mg single oral dose): 5273.49 to 9126.15 ng·h/mL
- Cmax, mean (SD) ([1]; 200 mg single oral dose): 656.00 (104.74) ng/ml
- Cmax, range ([1]; 200 mg single oral dose): 491.00 to 795.00 ng/mL
- Cmax/dose ([1]; 200 mg single oral dose): 3.28
- t1/2, mean (SD) ([1]; 200 mg single oral dose): 7.35 (0.58) h
- t1/2, range ([1]; 200 mg single oral dose): 6.72 to 8.33 h
- tmax, median ([1]; 200 mg single oral dose): 3.00 h
- tmax, range ([1]; 200 mg single oral dose): 1.00 to 4.00 h
- Adaptive tracking, LSM CFB ([2]; 3 mg single oral dose): 0.15%
- Adaptive tracking, LSM CFB ([2]; 10 mg single oral dose): 2.4%
- Adaptive tracking, LSM CFB ([2]; 25 mg single oral dose): 0.24%
- Adaptive tracking, LSM CFB ([2]; 50 mg single oral dose): 2.04%
- Adaptive tracking, LSM CFB ([2]; 75 mg single oral dose): 0.25%
- Adaptive tracking, LSM CFB ([2]; 100 mg single oral dose): 1.05%
- Adaptive tracking, LSM CFB ([2]; 125 mg single oral dose): 0.8%
- Adaptive tracking, LSM CFB ([2]; 150 mg single oral dose): 0.65%
- Adaptive tracking, LSM CFB ([2]; 175 mg single oral dose): 0.9%
- Adaptive tracking, LSM CFB ([2]; 200 mg single oral dose): 0.72%
- Ki [3]: 0.98 µM
- hERG IC50 [4]: 54.3488 µg/mL
- IC50 ([4]; read-out: hERG IC50): 191 µM
